dFosB act-1 – enhances mouse delta FosB homodimer DNA binding; P13346; purified delta FosB, TAMRA-CDK5 oligo fluorescence polarization; percent of positive-control signal above neutral wells; activation, % at 25 µM; 0.99% of 340,000 active;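 active means mean activation above about 17%, with every replicate also reaching it, limit read from the data, passing the limit was not always enough; inconclusive means only one of the two conditions met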
NSD2 inh – NSD2 (human) methyltransferase inhibition | O96028 | NSD2 peptide methylation, AlphaScreen, 120 min | inhibition, % at 12.5 µM | 0.54% of 310,000 active | AID 743445
DYRK1A inh – blocks rat Dyrk1A kinase activity. inhibition, % at 12.5 µM. ADP-Glo luminescence, NFATc1 peptide. Q63470. 0.43% of 310,000 active
SR-BI HDL uptake – mouse SR-BI HDL lipid transfer inhibition | 0.96% of 320,000 active | inhibition, % at 12.5 µM | AID 488896 | Q61009 | ldlA[mSR-BI] CHO cells, DiI-HDL uptake fluorescence, 3 h;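 active means mean replicate inhibition of at least 70% and a set share of replicates each scoring 70 or more; inconclusive means meets just one of the two criteria; inactive means fails both criteria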
CDK5 inh – blocks human CDK5/p35 kinase activity; Q00535+Q15078; Recombinant CDK5/p35, ADP-Glo luminescence, 60 min; inhibition, % at 10 µM; 0.01% of 330,000 active;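 active means highest replicate inhibition of at least 50% and at least 75% of replicates reaching 50%; inconclusive means only one of the two criteria met; inactive means both criteria failed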
Target sequence (Q00535 whole entry, looked up): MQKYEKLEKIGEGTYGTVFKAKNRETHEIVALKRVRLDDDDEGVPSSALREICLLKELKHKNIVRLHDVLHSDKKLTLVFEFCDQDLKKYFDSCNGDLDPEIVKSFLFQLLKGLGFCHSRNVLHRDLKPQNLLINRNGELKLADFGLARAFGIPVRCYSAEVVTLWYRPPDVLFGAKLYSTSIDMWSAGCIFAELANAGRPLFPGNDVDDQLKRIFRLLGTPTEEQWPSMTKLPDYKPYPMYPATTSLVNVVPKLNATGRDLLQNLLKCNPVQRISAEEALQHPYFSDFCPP
Target sequence (Q15078 whole entry, looked up): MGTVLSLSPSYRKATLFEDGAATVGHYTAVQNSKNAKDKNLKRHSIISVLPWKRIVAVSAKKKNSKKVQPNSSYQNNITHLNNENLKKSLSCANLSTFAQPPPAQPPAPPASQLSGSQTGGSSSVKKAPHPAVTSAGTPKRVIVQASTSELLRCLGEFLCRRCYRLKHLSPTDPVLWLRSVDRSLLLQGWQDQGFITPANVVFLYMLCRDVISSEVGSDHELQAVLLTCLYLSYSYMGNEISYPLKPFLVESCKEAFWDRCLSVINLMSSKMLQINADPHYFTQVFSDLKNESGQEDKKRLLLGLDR
SR-BI DiI-HDL act – SR-BI HDL lipid transfer activation. activation, % at 12.5 µM. CHO ldlA[mSR-BI] cells, DiI-HDL uptake fluorescence, 3 h; 100 = double the neutral-control signal. 0.096% of 320,000 active;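 active means mean replicate activation of at least 60% and every replicate at or above 60%; inconclusive means mean or all-replicate condition met, but not both; inactive means mean below 60% and not all replicates reaching 60%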
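Material – SR-BI-overexpressing, LDLR-lacking CHO cells · Medium – BSA-supplemented, HEPES-buffered Ham's F12, pH 7.4 · Doses – single concentration · Times – compound with DiI-HDL co-incubation, 3 h at 37 °C · Measured by – bottom-read fluorescence, 550/595 nm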
dFosB act-2 – activators of mouse delta FosB homodimer DNA binding; 2,400 tested, under 10 active; shares compounds with dFosB act-1; activation, % at 24.9 µM; purified delta FosB, TAMRA-CDK5 oligo fluorescence polarization; normalised: neutral wells 0, positive control 100;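 active means highest replicate activation at or above 34% and every replicate reaching that threshold; inconclusive means meets only one of the two criteria; inactive means meets neither criterion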;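 further: higher polarization means more probe DNA bound by delta FosB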
Of the large screens only hits and unclear results are named; the others gave an inactive call (follow-up assays come after a bar, where shown). Hits are enriched below; roughly 2.5% of the tested compounds scored in any of these assays. Unless noted, no stated cut-off is given here; in the data, active means inhibition above about 50%; inactive means the rest.

O=Cc1cn(-c2ccccc2)nc1-c1cc2c(ccc3ccccc32)oc1=O	none
Cc1c(Cc2ccc3c(c2)OCO3)sc(NC(=O)c2ccccc2)c1C(N)=O	dFosB act-1 38.5 (no result: NSD2 inh) | dFosB act-2 inactive
Cc1ccc(Nc2nc(N)c([N+](=O)[O-])c(NCc3ccccc3)n2)cc1	dFosB act-1 46.6 | dFosB act-2 inactive
CN(C)CCCN(C(=O)c1ccc(S(=O)(=O)N2CCCCCC2)cc1)c1nc2cc3c(cc2s1)OCO3	none (no result: dFosB act-1, DYRK1A inh, SR-BI HDL uptake, CDK5 inh, SR-BI DiI-HDL act)
COc1ccc(N(CC(=O)NC2CCS(=O)(=O)C2)S(=O)(=O)c2ccc(Cl)c(Cl)c2)cc1 (stereo unspecified)	dFosB act-1 43 | dFosB act-2 inactive
COc1cc(C=CC(=O)N2CCN(CC(=O)N3CCCC3)CC2)cc(OC)c1OC	none (no result: dFosB act-1, DYRK1A inh, SR-BI HDL uptake, CDK5 inh, SR-BI DiI-HDL act)
Cc1cc(=O)[nH]c(SCC(=O)c2ccccc2)c1C#N	none (no result: SR-BI HDL uptake, SR-BI DiI-HDL act)
O=C(Nc1nc2cc3c(cc2s1)OCCO3)c1cccc(N2C(=O)CCC2=O)c1	none (no result: NSD2 inh)
OC(CNCCc1ccccc1)COc1ccc(OCC(O)CNCCc2ccccc2)cc1 (stereo unspecified)	dFosB act-1 19.2 (no result: DYRK1A inh) | dFosB act-2 inactive
CCOC(=O)c1c(NC(=O)COC(=O)c2cccc([N+](=O)[O-])c2)sc(C(=O)N(C)C)c1C	none (no result: dFosB act-1, DYRK1A inh, SR-BI HDL uptake, CDK5 inh, SR-BI DiI-HDL act)
COc1cc(OC)c(-c2nc(-c3ccncc3)no2)cc1OC	dFosB act-1 21 (no result: DYRK1A inh) | dFosB act-2 inactive
COc1cc(/C=C(\C#N)c2nc3ccc(C)cc3[nH]2)c([N+](=O)[O-])cc1OC	none
COc1cc(NC(=O)c2cc(-c3cccnc3)nc3ccc(Br)cc23)cc(OC)c1	dFosB act-1 63.1 (no result: DYRK1A inh) | dFosB act-2 inactive
CC(=O)Nc1ccc(/C=C/c2nc(-c3ccccc3O)n[nH]2)cc1	dFosB act-1 23.8 | dFosB act-2 inactive
CC(=O)c1cc2c(cc1N/C(=N/S(=O)(=O)c1ccc(Br)cc1)c1ccccc1)OCO2	dFosB act-1 62.4 | dFosB act-2 inactive
Cc1ccc(Nc2nnc(SCc3nc4ccccc4c(=O)[nH]3)s2)cc1	dFosB act-1 43 (no result: SR-BI HDL uptake, SR-BI DiI-HDL act) | dFosB act-2 inactive
O=c1[nH]cnc2c1sc1nc(C(F)F)cc(-c3ccccc3)c12	dFosB act-1 32.4 (no result: DYRK1A inh) | dFosB act-2 inactive
COc1ccc(/C=N/Nc2nc(-c3cccc(S(=O)(=O)N4CCCC4)c3)cs2)cc1OC	none (no result: DYRK1A inh)
O=C(C[C@H]1C/C=C\C[C@@H](Cc2ccc(F)cc2)C(=O)O[C@@H](c2ccccc2)CNC1=O)N[C@@H](CO)Cc1ccccc1	dFosB act-1 49 (no result: NSD2 inh) | dFosB act-2 inactive
CC(=O)c1ccc(N2CCN(C3CCC(C(C)(C)C)CC3)CC2)cc1 (stereo unspecified)	none
O=C(Nc1ccc2c(c1)CCC2)c1cc(S(=O)(=O)N2CCN(c3ccccc3)CC2)ccc1Cl	dFosB act-1 24.2 | dFosB act-2 inactive
CCOC(=O)c1ccc(NC(=O)CC2S/C(=N/N=C3/NC(=O)CS3)NC2=O)cc1 (stereo unspecified)	dFosB act-1 22.9 (no result: DYRK1A inh) | dFosB act-2 inactive
O=C(CCc1nc2ccccc2c(=O)[nH]1)Nc1nnc(SCc2ccc(Cl)cc2)s1	dFosB act-1 inconclusive
C=CC[C@@H](CC(=O)N(CCO)Cc1ccccc1)C(=O)NC[C@H](OC(=O)[C@@H](CC=C)Cc1ccc(F)cc1)c1ccccc1	none (no result: NSD2 inh)
O=C(C1=C[C@@H](C2CC2)C[C@@H](OCc2ccc(CO)cc2)O1)N1CCN(Cc2ccccc2)CC1	none (no result: NSD2 inh)
CNc1nc(N/N=C/c2cc3c(cc2[N+](=O)[O-])OCO3)nc(Nc2ccccc2)n1	dFosB act-1 55, SR-BI HDL uptake 87 | dFosB act-2 inactive
COc1ccc(CNCC(O)(c2ccc(Cl)cc2)c2ccc(Cl)cc2)cc1	dFosB act-1 21.0 | dFosB act-2 inactive
CCN(C(=O)COC(=O)COc1ccc2c(c1)CCC2)c1c(N)n(Cc2ccccc2)c(=O)[nH]c1=O	dFosB act-1 24 | dFosB act-2 inactive
Cc1ccc(C)c(NC(=O)Cc2coc3cc4c(cc23)CCC4)c1	none
COc1ccc(NC(=O)C2(c3ccc(NC(=O)c4ccc(C)cc4)cc3)CCCC2)cc1	dFosB act-1 23.4 | dFosB act-2 inactive
COc1ccc(Cn2c(=S)[nH]c3cc(C(=O)NCc4cccnc4)ccc3c2=O)cc1	dFosB act-1 24.1 | dFosB act-2 inactive
COc1ccc(NC(=O)CN2C(=O)NC3(CCCC3)C2=O)c(OC)c1	none (no result: SR-BI HDL uptake, SR-BI DiI-HDL act)
COc1ccc(C)cc1NC(=O)CCC(=O)Nc1nnc(C2CCCCC2)s1	dFosB act-1 40 | dFosB act-2 inactive
O=c1[nH]c2ccc(S(=O)(=O)N3CCCC3)cc2o1	none (no result: dFosB act-1, DYRK1A inh, SR-BI HDL uptake, CDK5 inh, SR-BI DiI-HDL act)
COc1cc(F)ccc1-c1csc(C(NC(C)=O)c2cccc(F)c2)n1 (stereo unspecified)	none (no result: dFosB act-1, DYRK1A inh, SR-BI HDL uptake, CDK5 inh, SR-BI DiI-HDL act)
COC(=O)[C@]1(Cc2ccccc2)N[C@H](CN(C)C(=O)c2ccc(C(C)(C)C)cc2)[C@@H]2C(=O)N(Cc3ccccc3)C(=O)[C@@H]21	none (no result: NSD2 inh, DYRK1A inh)
COc1cc(/C=C2/C(=N)N3C(=NC2=O)SN=C3S(C)(=O)=O)ccc1OC(=O)c1ccco1	none (no result: DYRK1A inh, CDK5 inh)
COC(=O)COc1ccc2c(-c3ccc(OC)cc3)cc(=O)oc2c1	none
COc1cc(F)ccc1S(=O)(=O)N1CCN(C23CC4CC(CC(C4)C2)C3)CC1	none
CCOc1cccc2sc(N(CCCN(C)C)C(=O)c3ccc(S(=O)(=O)N(C)Cc4ccccc4)cc3)nc12	dFosB act-1 24.1 | dFosB act-2 inactive
C/C(=N/NC(=O)c1ccc(-c2ccccc2)cc1)c1cccc(O)c1	none
COc1ccc(N2C(=O)CC(NNC(=O)c3ccc(Br)s3)C2=O)cc1 (stereo unspecified)	dFosB act-1 45.5 | dFosB act-2 inactive
CCOC(=O)c1c(C)[nH]c(C)c1C(=O)CSc1nnc(-c2cc(OC)c(OC)c(OC)c2)o1	dFosB act-1 33.0 | dFosB act-2 inactive
CCN(C(=O)COC(=O)CCc1ccc(OC)cc1)c1c(N)n(Cc2ccccc2)c(=O)[nH]c1=O	dFosB act-1 42 | dFosB act-2 inactive
O=[N+]([O-])c1ccccc1-c1ccc(/C=N/n2cnnc2)o1	none
Cc1cccc(NC(=O)CN2C(=O)N/C(=C/c3ccc(C)s3)C2=O)c1	dFosB act-1 31.0 | dFosB act-2 inactive
CCOC(=O)C1CCN(CC(O)COCc2ccc3c(c2)OCO3)CC1 (stereo unspecified)	none
CCC(C)N(C(=O)CSc1nnc(-c2cc(OC)c(OC)c(OC)c2)o1)C(C)CC (stereo unspecified)	none (no result: dFosB act-1, DYRK1A inh, SR-BI HDL uptake, CDK5 inh, SR-BI DiI-HDL act)
Cc1cc(C)cc(C(=O)Nc2ccc(NC(=O)c3cccs3)cc2)c1	dFosB act-1 25 | dFosB act-2 inactive
C=CCNC(=O)/C(=C/c1cn(-c2ccccc2)nc1-c1cccc([N+](=O)[O-])c1)NC(=O)c1ccccc1	dFosB act-1 19 | dFosB act-2 inactive
CC(C)CN(C(=O)COC(=O)c1ccc(Br)cc1)c1c(N)n(Cc2ccccc2)c(=O)[nH]c1=O	dFosB act-1 51 | dFosB act-2 inactive
Cc1ccc(S(=O)(=O)N2CCOCC2)cc1C(=O)N1CCN(c2ncccn2)CC1	none
